Published values gathered from unrelated publications.
Compare with care: the assays were run in different laboratories.
TEK: Angiopoietin-1 receptor (TEK, Homo sapiens, UniProt Q02763)
CDK2 with cyclin A2: Cyclin-dependent kinase 2, with cyclin A2 (CDK2, Homo sapiens, UniProt P24941)
ST14: Suppressor of tumorigenicity 14 protein (ST14, Homo sapiens, UniProt Q9Y5Y6)

Compound | target | test | setting | measurement | value
Cc1cc([C@@H](C)Nc2ccccc2C(=O)O)c2nc(N3CCC(F)(F)CC3)c(C#N)c(=O)n2c1 | Mitogen-activated protein kinase 10 (MAPK10, Homo sapiens, UniProt P53779) | binding, competition with immobilised ligand | 10 µM | remaining binding | 100%
COc1cc(-c2cncc3c2CN(C)Cc2cc(N4CCNCC4)ccc2-3)cc(OC)c1OC | Angiopoietin-1 receptor (TEK, Homo sapiens, UniProt Q02763, Y897S) | enzyme activity, inhibitor | 1 µM | remaining activity | 102%
CNc1ncc2c(/C=C/C(=O)N3CCC(OC)CC3)nn(Cc3cccc(C(F)(F)F)c3)c2n1 | TEK | enzyme activity, inhibitor, radiometric | 1 µM | remaining activity | 98%
CNC(=O)c1cc(Oc2ccc(NC(=O)Nc3ccc(Cl)c(C(F)(F)F)c3)cc2)ccn1 | CDK2 with cyclin A2 | enzyme activity, inhibitor | 5 nM | inhibition | 27.6%
CC(C)(NC(=O)[C@H](Cc1cscn1)NC(=O)CCc1ccccc1)C(=O)N[C@@H](CCCNC(=N)N)C(=O)c1nc2ccccc2s1 | ST14 | enzyme activity, inhibitor | 0.1 µM | remaining activity | 4%
C=CC(=O)N1CCC(COCC(=O)N2CCN(c3nc(-c4cnc(N)nc4C(F)F)nc(N4CCOC[C@@H]4C)n3)CC2)CC1 | TEK | binding, competition with immobilised ligand | 1 µM | remaining binding | 100%
N=C(N)NCCC[C@H](NC(=O)[C@H](Cc1ccc2ccccc2c1)NC(=O)[C@H](Cc1cscn1)NC(=O)CCc1ccccc1)C(=O)c1nc2ccccc2s1 | ST14 | enzyme activity, inhibitor | 0.1 µM | remaining activity | 8%
CC(=O)Nc1c(N)nc(SCC(=O)NN)[nH]c1=O | CDK2 with cyclin A2 | enzyme activity, inhibitor | 5 nM | inhibition | 14.6%
N=C(N)NCCC[C@H](NC(=O)[C@@H]1CCCN1C(=O)[C@H](Cc1cscn1)NC(=O)CCc1ccccc1)C(=O)c1nc2ccccc2s1 | ST14 | enzyme activity, inhibitor | 0.1 µM | remaining activity | 61%
CC(=O)Nc1c(N)nc(SCC(=O)N/N=C/c2ccc([N+](=O)[O-])cc2)[nH]c1=O | CDK2 with cyclin A2 | enzyme activity, inhibitor | 1 µM | inhibition | 67.2%
